Data from article PMC6086215 (Photoacoustics, 2018).

Key:
[1] = Absolute fluorescence quantum yield; type: physicochemical; conditions: Seronorm vs glucose solution
[2] = In vitro photoacoustic spectra and signal vs concentration in agar phantom; type: physicochemical; conditions: in glucose solution 5.5% and serum; spectra 680–970 nm, step 5 nm
Outline: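 Dyes were diluted in 5.5% glucose (plus 5% DMSO for the conjugate) or incubated 1 h at RT in human serum (HSA 47.8 g/L). Samples were loaded in PE-100 tubes in 2% agar phantoms and read at 21 MHz, 40 dB gain, persistence 3, 680–970 nm in 5 nm steps. Signals were normalized to diluted India ink. Peak signal was plotted against concentration and slopes (μM−1) compared. Data are mean ± SD.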

[3] = system: U-87MG tumors (high αvβ3 expression); experiment: In vivo photoacoustic imaging of tumor uptake, U-87MG xenograft; parameters: species or system BALB/c nu/nu mice; conditions: U-87MG tumor bearing mice, n = 5/group
[4] = system: tumor, brain, lung, liver, kidneys, heart and spleen; experiment: Ex vivo optical imaging of harvested organs and tumors; type: in vivo, BALB/c nu/nu mice; conditions: 24 h post-injection, 200 nmol i.v., harvested organs, n = 5/group
Outline: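 Nude mice bearing s.c. right-flank xenografts (5 million A431 or 2 million U-87MG cells, ~14 days) received 200 nmol test compound or parent dye in 0.2 mL i.v. via the tail vein (n=5/group). At the end, FITC-albumin (100 mg/kg i.v.) was given 5 min before sacrifice. Tumor and organs were excised for optical imaging, with tumor ROIs and no background correction.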

U-87MG tumors = experiment: Fluorescence microscopy of U-87MG tumor cryosections; type: in vivo, BALB/c nu/nu mice; conditions: U-87MG tumors excised 24 h after injection
Outline: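 U-87MG tumors were excised 24 h after i.v. test compound or parent dye, with FITC-albumin given 5 min before sacrifice to estimate permeability. Tumors were embedded in OCT, fresh-frozen in ice-cold isopentane, and cryosectioned. Probe and FITC distribution were viewed by fluorescence stereomicroscopy.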

[5] = no reference given, cited from earlier work

CC1(C)C(/C=C/C=C/C=C/C=C2\N(CCCCS(=O)(=O)O)c3ccc4ccccc4c3C2(C)C)=[N+](CCCCS(=O)(=O)[O-])c2ccc3ccccc3c21 [ICG, Indocyanine green]
increase of fluorescence efficiency in Seronorm compared to glucose solution [1]: 5 fold | maximum photoacoustic peak [2]: 800 nm | time of peak photoacoustic signal in tumor post-injection ([3]; 200 nmol i.v. tail vein): 15 min | photoacoustic signal reduction at 60 min compared to 15 min ([3]; 200 nmol i.v.): 70% | ex vivo optical imaging, organ distribution [4]: accumulated mainly in liver and kidney | microscopic fluorescence distribution in tumor cryosections (U-87MG tumors): only a patchy and weak signal | blood half-life ([5]; in human): 3 to 5 min | photostability [5]: low photostability | solubility in aqueous media [5]: low solubility in aqueous media with strong tendency to form aggregates
